“Also recorded” adds a separate entry of the source.
Tests used:
[1] = tested on: phosphorylation of Akt (Ser473), MDM2 and IKK in PC-3 cells; test: Western blot of Akt signaling in PC-3 cells; format: cell-based; settings: different concentrations, 24 h
[2] = tested on: Akt and PHLPP1 membrane localization in LNCaP cells; test: Immunocytochemistry of cellular distribution of Akt and PHLPP1 in LNCaP cells; format: cell-based; settings: serum-free medium, 24 h
[3] = tested on: phosphorylation of Akt (Ser473), MDM2 and IKK in LNCaP cells; test: Western blot of Akt signaling in LNCaP cells; format: cell-based; settings: different concentrations, 24 h
Summary of the method: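 Lines kept in RPMI 1640 with 10% FBS at 37 °C, 5% CO₂. LNCaP were seeded on poly-L-lysine-coated flasks (12000 cells/cm²) for 24 h, then dosed in serum-free RPMI. Cells got test compound for 24 h, then were scraped and lysed in 1% SDS/Tris pH 8 buffer with protease inhibitors. Lysates were spun at 14000g and BCA-normalized, then run on SDS-PAGE/nitrocellulose, probed with primary antibody (1:1000, overnight, 4 °C) and HRP secondary, and detected by ECL.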

[4] = tested on: PC-3 cells; test: MTT cell viability assay in PC-3 cells; format: cell-based; settings: 24 h exposure in serum-free medium
Summary of the method: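 PC-3 cells plated uncoated at 5000 cells/well in 10% FBS. After 24 h, exposed to test compound in serum-free medium for 24 h. MTT added (0.5 mg/mL final) for 2 h, then medium replaced with DMSO and absorbance read at 595 nm. Viability expressed as % of vehicle-treated control; n = 6, means ± SD.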

[5] = tested on: ILK distribution in LNCaP cells; test: Immunocytochemistry of cellular distribution of ILK in LNCaP cells; format: cell-based; settings: serum-free medium, 24 h
Summary of the method: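 LNCaP cells seeded on poly-L-lysine-coated surfaces at 12000 cells/cm² for 24 h, then exposed to test compound in serum-free RPMI 1640 for 24 h. Fixed in 4% formaldehyde for 20 min, permeabilised with 0.1% Triton X-100 for 15 min at room temperature, blocked in 1% FBS for 1 h. Endogenous ILK stained with antibody (1:300) overnight, then Alexa Fluor-conjugated secondary (1:500) for 2 h. Nuclei stained with DAPI; imaged by confocal microscopy.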

[6] = tested on: subcutaneous PC-3 xenograft tumors; test: PC-3 xenograft tumor growth in nude mice; format: in vivo, athymic nude mice; settings: versus vehicle
[7] = tested on: membrane translocation of Akt and PHLPP1 in LNCaP cells; test: Western blot of membrane versus cytoplasmic fractions of LNCaP cells; format: cell-based; settings: 24 h
[8] = tested on: phosphorylation of Ser473-Akt, MDM2 and IKK in PC-3 xenograft tumors; test: Western blot of Akt signaling markers in PC-3 tumor lysates; format: in vivo, athymic nude mice; settings: after 21 days
[9] = target: T1, PH domain of PDK1 (Homo sapiens, UniProt O15530); test: SPR binding to the PDK1 PH domain
T1 sequence (O15530 459-550 limits assumed): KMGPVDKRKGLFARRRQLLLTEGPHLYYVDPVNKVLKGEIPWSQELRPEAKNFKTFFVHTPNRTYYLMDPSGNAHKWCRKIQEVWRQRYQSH
Summary of the method: (§1)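 Surface plasmon resonance: GST-tagged PH-domain fusion protein amine-coupled to a CM5 chip at 17000 response units. Test compound injected at 1–20 µM at a flow rate of 30 µL/min. DMSO at 1% (v/v) or less in samples and running buffer.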

[10] = target: T2, PH domain of PHLPP1 (Homo sapiens, UniProt O60346); test: SPR binding to the PHLPP1 PH domain
T2 sequence (O60346 536-636 limits assumed): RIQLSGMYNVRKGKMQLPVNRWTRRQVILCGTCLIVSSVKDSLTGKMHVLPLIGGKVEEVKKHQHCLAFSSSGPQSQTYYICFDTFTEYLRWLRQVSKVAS
Summary of the method: as §1

[11] = target: T3, PH domain of ILK (Homo sapiens, UniProt Q13418); test: SPR binding to the ILK PH domain
T3 sequence (Q13418 180-212 limits assumed): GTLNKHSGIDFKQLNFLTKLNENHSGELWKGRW
Summary of the method: as §1

[12] = ip injection 50 mg/kg once daily for 21 days
[13] = oral gavage 100 mg/kg once daily

SMILES | Phosphorylation level of Akt (Ser473) and/or MDM2 and IKK [1] | Localization of Akt and PHLPP1 to the plasma membrane ([2]; 5 µM) | Phosphorylation level of Akt (Ser473) and/or MDM2 and IKK [3] | Suppression of PC-3 xenograft tumor growth [6, 12] | Phosphorylation levels of Akt, MDM2 and IKK in tumor lysates [8, 13] | Localization of Akt and PHLPP1 to the plasma membrane ([2]; 10 µM) | further results
CC(C)CCCC1(C)CCc2cc(S(N)(=O)=O)cc(Br)c2O1 (centres unmarked) [Compound 22] | dose-dependently reduced the phosphorylation level of Akt and/or MDM2 and IKK | facilitated the localization of Akt and PHLPP1 to the plasma membrane | dose-dependently reduced the phosphorylation level of Akt and/or MDM2 and IKK |  |  |  | 
COc1cc2c(c(C)c1C)OC(C)(CCCC(C)C)CC2 (centres unmarked) [Compound 5] |  |  |  |  |  |  | Antiproliferative effect (IC50) in PC-3 cells [4]: remained inactive
Cc1c(S(N)(=O)=O)cc2c(c1C)OC(C)(CCCC(C)C)CC2 (centres unmarked) [Compound 20] | dose-dependently reduced the phosphorylation level of Akt and/or MDM2 and IKK | facilitated the localization of Akt and PHLPP1 to the plasma membrane | dose-dependently reduced the phosphorylation level of Akt and/or MDM2 and IKK | equipotent in suppressing PC-3 tumor growth irrespective of the route of administration | parallel decreases in the phosphorylation levels of Akt, MDM2, and IKK |  | Cellular distribution of ILK ([5]; 5 µM): Lack of effect; also recorded: no apparent changes in the distribution of ILK; Suppression of PC-3 xenograft tumor growth ([6]; oral gavage 100 mg/kg once daily for 21 days): equipotent in suppressing PC-3 tumor growth irrespective of the route of administration; Membrane translocation of Akt and PHLPP1 (membrane versus cytoplasmic fractions) [7]: higher potency than 3 in facilitating the membrane translocation; Phosphorylation levels of Akt, MDM2 and IKK in tumor lysates ([8]; ip injection 50 mg/kg once daily): parallel decreases in the phosphorylation levels of Akt, MDM2, and IKK
CC(C)CCCC1(C)CCc2cc(S(N)(=O)=O)cc(F)c2O1 (centres unmarked) [Compound 21] | failed to elicit Ser473-Akt dephosphorylation |  | failed to elicit Ser473-Akt dephosphorylation |  |  | no change in the cellular distribution of Akt or PHLPP1 | 
Cc1c(O)cc2c(c1C)O[C@@](C)(CCCC(C)C)CC2 [Compound 3, (S)-2,7,8-trimethyl-2-(4-methylpentyl)chroman-6-ol] | dose-dependently reduced the phosphorylation level of Akt and/or MDM2 and IKK |  | dose-dependently reduced the phosphorylation level of Akt and/or MDM2 and IKK | significantly suppressed PC-3 xenograft tumor growth | unable to affect any of these signaling markers | facilitated the localization of Akt and PHLPP1 to the plasma membrane | Cellular distribution of ILK ([5]; 10 µM): Lack of effect; Kd [9]: 10.2 ± 1.2 µM; Kd [10]: 0.69 ± 0.36 µM; Suppression of PC-3 xenograft tumor growth ([6]; oral gavage 100 mg/kg once daily for 21 days, 100 mg/kg): not apparent; also recorded: no in vivo tumor-suppressive activity; Kd [11]: 8.7 ± 3.6 µM

From paper PMC4720140 (Journal of medicinal chemistry, 2015)
